Bioassay records: PubChem, several laboratories
A selection: hits, their analogues and other compounds. The true share with any hit is near 4.3%.
STAT1 act: STAT1 signaling activators, primary screen, cell-based, HTS, luciferase reporter | 2.6% of 200,000 active | NIH 3T3 STAT1-luciferase reporter, IFN-gamma, luminescence; 100% = IFN-gamma alone, no compound | activation (% of control), % at 5.5 µM;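 active = activation above the screen-wide mean activation plus 3 SD, cut at about 130% in these data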;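 also: raw ratio to IFN-gamma control signal so 100% means no change and 0% no light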
NF-kB neuron act: activators of NF-kB expression in neurons, primary screen, cell-based, HTS. human neuronal cells, NF-kB reporter expression; hits give high values. fold change at 12.5 µM. 1.6% of 190,000 active. AID 1239, 2008; in the data active = fold change above about 3.3
APP 5'UTR act: activators of APP 5'UTR luciferase reporter, primary screen, SH-SY5Y cells | 1% of 190,000 active | SH-SY5Y APP 5'UTR luciferase reporter, luminescence; zero percent = DMSO vehicle wells | activation, % at 2 µM;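 active = activation above a set limit, based on mean plus 3 SD of controls, cut at about 140% in these data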
FLuc stim CS: FLuc activators, initial screening, artefact control for FLuc-dependent activation tests, biochemical, ATPlite luminescence; ATPlite luciferase biochemical, 10 min; 0 = ATP-free wells, 1 = DMSO control; 200,000 tested, under 10 active; activation factor at 10 µM;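 active = luciferase activation factor, scaled between plate controls, of at least 2 with compound at 10 µM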
Target sequence (P08659 whole entry, looked up): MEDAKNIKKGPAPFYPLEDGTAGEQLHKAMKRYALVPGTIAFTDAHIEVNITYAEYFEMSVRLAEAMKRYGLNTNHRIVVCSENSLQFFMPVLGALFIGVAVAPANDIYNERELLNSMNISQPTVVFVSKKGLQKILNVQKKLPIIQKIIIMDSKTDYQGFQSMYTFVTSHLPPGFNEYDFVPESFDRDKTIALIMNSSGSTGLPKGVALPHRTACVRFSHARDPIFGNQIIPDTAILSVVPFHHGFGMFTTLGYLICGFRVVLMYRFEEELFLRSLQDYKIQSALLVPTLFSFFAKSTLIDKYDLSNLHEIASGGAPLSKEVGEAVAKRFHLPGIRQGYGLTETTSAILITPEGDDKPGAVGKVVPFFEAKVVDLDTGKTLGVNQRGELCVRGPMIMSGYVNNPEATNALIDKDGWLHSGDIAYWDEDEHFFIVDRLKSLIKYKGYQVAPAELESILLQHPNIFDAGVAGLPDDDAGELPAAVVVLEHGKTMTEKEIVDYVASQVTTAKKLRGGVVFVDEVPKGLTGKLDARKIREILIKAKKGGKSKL
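System: luciferase plus luciferin reagent, cell-free; medium: PBS as buffer for the ATP substrate; dosing: test compounds dosed from 2 mM stocks in 100% DMSO; timing: 10 min post-reagent at room temperature; measured by: luminescence measurement of luciferase light output; evaluation: luciferase activation, seen as luminescence increase over controls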
FLuc inh counter: firefly luciferase enzyme inhibitors, primary screen, artefact control for luciferase-based inhibitor screens, biochemical, luminescence, ATPLite. 10 min. inhibition, % at 10 µM. 1.5% of 200,000 active;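 active = inhibition above about 50% when tested at 10 µM, limit read from the data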
STAT1 act conf: STAT1 signaling activators, confirmation, cell-based, HTS, luciferase reporter. shares compounds with STAT1 act. NIH 3T3 STAT1-luciferase reporter, IFN-gamma potentiation, luminescence; 100% = IFN-gamma EC80 alone, no compound. 97% of 1,200 active. AID 1262, 2008. activation (% of control), % at 5.7 µM;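 active = activation above a set limit carried over from the earlier primary STAT1 screen, cut at about 140% in these data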;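 also: simple ratio to median IFN-gamma plus DMSO wells so 0% means no light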
NFkB act STAT1ct: NF-kB reporter activators, TNF-alpha stimulated, counter-screen for STAT1 activator project, cell-based, HEK293T, luciferase luminescence; activation (% of control), % at 5.7 µM; 100% = TNF-alpha with vehicle only; 43% of 1,200 active; shares compounds with STAT1 act;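 active = activation above the mean of solvent-only control wells plus 3 SD, set per campaign, cut at about 130% in these data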;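 also: TNF-alpha given at a submaximal dose yielding about 80% of full reporter signal; values are well signal over median control so 100% means no change and 0% no light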
STAT3 act 2: STAT3 reporter activation by STAT1 hits, confirmation, counter-screen for STAT1 activator project, U3A cells, luciferase, luminescence; shares compounds with STAT1 act; IL-6; cells lack STAT1; 100 = IL-6 alone, no compound effect; activation (% of control), % at 5.7 µM; 46% of 1,200 active; AID 1316, 2008;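 active = activation above the solvent-only control well mean plus 3 SD, set per plate batch, cut at about 110% in these data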;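 also: 0% = no luminescence and 100% = median IL-6 plus DMSO wells; higher means more STAT3 reporter activation so hits are non-selective activators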
Numbers without * were called inactive.

What do the screens show for `CCCCNC(=S)Nc1cccc(C(C)=O)c1`?
STAT1 act: 96; NF-kB neuron act: 1.7; APP 5'UTR act: -2; FLuc stim CS: 1; FLuc inh counter: -4

How did COc1ccc2cc(CO)c(Cl)nc2c1 do in these assays?
STAT1 act: 114; NF-kB neuron act: 1.8; APP 5'UTR act: -1; FLuc stim CS: 1; FLuc inh counter: -1

Results for Cc1ccc(-c2nc3cc(N)ccc3o2)c(C)c1 ?
STAT1 act: 154*; NF-kB neuron act: 4.9*; APP 5'UTR act: 42; FLuc stim CS: 0.2; FLuc inh counter: 78*; STAT1 act conf: 233*; NFkB act STAT1ct: 112; STAT3 act 2: 96

Results for Cc1cc(N2CCN(C(=O)c3ccco3)CC2)n2ncc(-c3ccccc3)c2n1 ?
STAT1 act: 127; NF-kB neuron act: 1; APP 5'UTR act: 79; FLuc stim CS: 1; FLuc inh counter: -3

How did CC(=O)c1cnc2cc(-c3ccccc3)nn2c1C do in these assays?
STAT1 act: 170*; NF-kB neuron act: 2.9; APP 5'UTR act: 16; FLuc stim CS: 0.8; FLuc inh counter: 25; STAT1 act conf: 195*; NFkB act STAT1ct: 131; STAT3 act 2: 109

Results for CCN(Cc1ccccc1)S(=O)(=O)c1cc(C(=O)NC2CCCCCC2)ccc1OC ?
STAT1 act: 91; NF-kB neuron act: 0.89; APP 5'UTR act: 6; FLuc stim CS: 1.1; FLuc inh counter: -5

What do the screens show for `Cc1cccc(C)c1NC(=O)C1c2cccc[n+]2CC(=O)N1Cc1cccs1` (stereo unspecified)?
STAT1 act: 100; NF-kB neuron act: 1.1; APP 5'UTR act: 5; FLuc stim CS: 1; FLuc inh counter: -4

How did CN1CCN(CC(=O)Nc2nc(-c3ccccc3)cs2)CC1 do in these assays?
STAT1 act: 96; NF-kB neuron act: 0.95; APP 5'UTR act: 12; FLuc stim CS: 1; FLuc inh counter: -2

What do the screens show for `CCS(=O)(=O)Nc1cccc(-c2nc3cccnc3s2)c1C`?
STAT1 act: 112; NF-kB neuron act: 1.6; APP 5'UTR act: 32; FLuc stim CS: 1; FLuc inh counter: 5

What do the screens show for `Cc1ccc(S(=O)(=O)N(C)C)cc1NC(=S)NNC(=O)C(N)=O`?
STAT1 act: 93; NF-kB neuron act: 1.2; APP 5'UTR act: -8; FLuc stim CS: 1.1; FLuc inh counter: -9

Results for COc1ccc(/C=C(\CC(=O)O)c2nc3ccccc3o2)cc1 ?
STAT1 act: 151*; NF-kB neuron act: 0.9; APP 5'UTR act: 76; FLuc stim CS: 0.9; FLuc inh counter: 12; STAT1 act conf: 160*; NFkB act STAT1ct: 136*; STAT3 act 2: 116*

Results for CC(C)C(=O)NCc1cc(-c2ccccc2)no1 ?
STAT1 act: 97; NF-kB neuron act: 1; APP 5'UTR act: 22; FLuc stim CS: 1.1; FLuc inh counter: -8

What do the screens show for `O=C(c1ccccc1)c1cnc(Nc2ccccc2Cl)s1`?
STAT1 act: 162*; NF-kB neuron act: 7.3*; APP 5'UTR act: 174*; FLuc stim CS: 0.4; FLuc inh counter: 62*; STAT1 act conf: 214*; NFkB act STAT1ct: 135*; STAT3 act 2: 113*

What do the screens show for `OCCNc1c2ccccc2nc2ccccc12`?
STAT1 act: 158*; NF-kB neuron act: 0.92; APP 5'UTR act: 6; FLuc stim CS: 1; FLuc inh counter: -4; STAT1 act conf: 159*; NFkB act STAT1ct: 133; STAT3 act 2: 117*

What do the screens show for `O=C(/C(C=Nc1ccc(Br)cc1)=C(/O)c1ccco1)C(F)(F)F`?
STAT1 act: 166*; NF-kB neuron act: 5.7*; APP 5'UTR act: 171*; FLuc stim CS: 0.3; FLuc inh counter: 66*; STAT1 act conf: 201*; NFkB act STAT1ct: 92; STAT3 act 2: 84

Results for Cc1ccc(C(=O)Nc2nc3c(s2)CCCC3)o1 ?
STAT1 act: 155*; NF-kB neuron act: 7.3*; APP 5'UTR act: 166*; FLuc stim CS: 0.2; FLuc inh counter: 82*; STAT1 act conf: 209*; NFkB act STAT1ct: 115; STAT3 act 2: 93

How did CC1(c2ccc(Cl)cc2)NC(=O)CS1 (stereo unspecified) do in these assays?
STAT1 act: 94; NF-kB neuron act: 1.3; APP 5'UTR act: 17; FLuc stim CS: 1; FLuc inh counter: -1

How did O=c1c2ccccc2nnn1CSc1ccccc1F do in these assays?
STAT1 act: 160*; NF-kB neuron act: 4.7*; APP 5'UTR act: 152*; FLuc stim CS: 0.8; FLuc inh counter: 25; STAT1 act conf: 198*; NFkB act STAT1ct: 115; STAT3 act 2: 103

Results for Cc1cccnc1NC(N)=S ?
STAT1 act: 106; NF-kB neuron act: 0.98; APP 5'UTR act: 5; FLuc stim CS: 1; FLuc inh counter: 0

What do the screens show for `Cc1cc(C(=O)CN2CCC(C)CC2)c(C)n1-c1ccc(F)cc1`?
STAT1 act: 157*; NF-kB neuron act: 0.74; APP 5'UTR act: 136*; FLuc stim CS: 1; FLuc inh counter: 5; STAT1 act conf: 164*; NFkB act STAT1ct: 132; STAT3 act 2: 118*

Results for CCC(C)NC(=O)c1cc(-c2ccc(OC)cc2)on1 (stereo unspecified) ?
STAT1 act: 157*; NF-kB neuron act: 3.4*; APP 5'UTR act: 23; FLuc stim CS: 0.8; FLuc inh counter: 16; STAT1 act conf: 179*; NFkB act STAT1ct: 131; STAT3 act 2: 107

Results for Brc1ccccc1/C=N/Nc1ccc2ccccc2n1 ?
STAT1 act: 158*; NF-kB neuron act: 9.4*; APP 5'UTR act: 119; FLuc stim CS: 0.6; FLuc inh counter: 37; STAT1 act conf: 191*; NFkB act STAT1ct: 120; STAT3 act 2: 146*

Results for COCC(=O)Nc1c(C(=O)Nc2ccc3c(c2)OCCO3)oc2ccccc12 ?
STAT1 act: 176*; NF-kB neuron act: 2.4; APP 5'UTR act: 195*; FLuc stim CS: 1; FLuc inh counter: -2; STAT1 act conf: 176*; NFkB act STAT1ct: 140*; STAT3 act 2: 104
